# Measurements: ChEMBL document CHEMBL1133253, “Improved antibacterial activities of coumarin antibiotics bearing 5',5'-dialkylnoviose: biological activity of RU79115” (Bioorg Med Chem Lett, 2000)
# Legend:
# Enterococcus faecium [1] = assay: Tested for in vitro antibacterial activity against Enterococcus faecium 02D31P2 vancomycin teicoplanin erythromycin resistance phenotype; format: functional
# Staphylococcus aureus [2] = assay: IC50 was determined for gyrase B of Staphylococcus aureus against novobiocin (0.5 mg/mL) as reference; IC50nov/IC50comp
# [3] = system: Staphylococcus epidermidis; assay: Tested for in vitro antibacterial activity against Staphylococcus epidermidis 012GO42 oxacillin resistance phenotype; format: functional
# Staphylococcus aureus [4] = assay: Tested for in vitro antibacterial activity against Staphylococcus aureus 011 HT3 phenotype; format: functional
# Streptococcus pyogenes [5] = assay: Tested for in vitro antibacterial activity against Streptococcus pyogenes O2A1UC1 phenotype; format: functional
# Staphylococcus aureus [6] = assay: Tested for in vitro antibacterial activity against Staphylococcus aureus 011 HT1 novobiocin resistance phenotype; format: functional
# Staphylococcus aureus [7] = assay: Tested for in vitro antibacterial activity against Staphylococcus aureus 011 GO64 ofloxacin oxacillin erythromycin resistance phenotype; format: functional
# [8] = Tested for Tmax value at the dose of 10 mg/kg when administered perorally in mouse; format: ADME, organism-based; design: dose 10 mg/kg, route oral; conditions: in vivo, po
# Procedure, shortened: (§1)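 Mouse pharmacokinetics used 10 mg/kg given IV and PO. Tmax and Cmax (µg/ml) come from oral dosing, half-life is in hours, and oral bioavailability is F%.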
# [9] = Tested for bioavailability of the compound; format: ADME, organism-based; conditions: mouse, in vivo; procedure, shortened: as §1
# [10] = Tested for half life at the dose of 10 mg/kg when administered intravenously; format: ADME, organism-based; design: dose 10 mg/kg, route intravenous; conditions: mouse, in vivo, iv; procedure, shortened: as §1
# [11] = Tested for Cmax value at the dose of 10 mg/kg when administered perorally in mouse; format: ADME, organism-based; design: dose 10 mg/kg, route oral; conditions: in vivo, po; procedure, shortened: as §1
# Enterococcus faecium [12] = assay: Minimum inhibitory concentration of the orally administered compound evaluated against vancomycin resistant Enterococci faecium D3HT12 strain in mice; format: functional
# Enterococcus [13] = assay: Minimum inhibitory concentration evaluated against enterococci species resistant to vancomycin [65]*; format: functional
# Enterococcus [14] = assay: Minimum inhibitory concentration evaluated against enterococci species resistant to vancomycin and teicoplanin [17]*; format: functional
# Enterococcus [15] = assay: Minimum inhibitory concentration evaluated against enterococci species susceptible to vancomycin [26]*; format: functional
# Enterococcus faecalis = assay: Minimum inhibitory concentration of the orally administered compound evaluated against Enterococci faecalis D2HT6 strain in mice; format: functional
# Enterococcus faecium [16] = assay: Minimum inhibitory concentration of the orally administered compound evaluated against Enterococci faecium D3HT7 strain in mice; format: functional
# Enterococcus faecium [17] = assay: Minimum inhibitory concentration of the orally administered compound evaluated against vancomycin resistant Enterococci faecium D3AP9 strain in mice; format: functional
# Enterococcus faecium [18] = assay: Minimum inhibitory concentration of the orally administered compound evaluated against vancomycin resistant Enterococci faecium D3HM3 strain in mice; format: functional
# Enterococcus faecium [19] = assay: Minimum inhibitory concentration of the orally administered compound evaluated against vancomycin resistant Enterococci faecium D3HM4 strain in mice; format: functional
# Enterococcus [20] = assay: In vitro anti-enterococcal activity against enterococci species resistant to vancomycin and teicoplanin [17]* expressed as geometric mean; format: functional
# Enterococcus [21] = assay: In vitro anti-enterococcal activity against enterococci species susceptible to vancomycin [26]* expressed as geometric mean; format: functional
# pneumococci = assay: In vitro anti-streptococcal activity against pneumococci resistant to penicillin [29]* expressed as geometric mean; format: functional
# [22] = Minimum inhibitory concentration evaluated against pneumococci resistant to penicillin [29]*; format: functional
# Staphylococcus aureus [23] = assay: Minimum inhibitory concentration of the orally administered compound evaluated against Staphylococcus aureus HT-18 strain in mice; format: functional
# Staphylococcus sp. [24] = assay: Minimum inhibitory concentration evaluated against Staphylococcus species [91]*; format: functional
# Procedure, shortened: (§2)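 Two-fold agar dilution MIC, in µg/mL, against Staphylococcus panels grouped by resistance phenotype (oxacillin and/or ofloxacin resistant). Per-panel values are reported as the geometric mean and MIC90 across strains; the strain count per panel is given in brackets.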
# Staphylococcus sp. [25] = assay: Minimum inhibitory concentration evaluated against Staphylococcus species resistant to ofloxacin [59]*; format: functional; procedure, shortened: as §2
# Staphylococcus sp. [26] = assay: Minimum inhibitory concentration evaluated against Staphylococcus species resistant to oxacillin [66]*; format: functional; procedure, shortened: as §2
# Staphylococcus sp. [27] = assay: Minimum inhibitory concentration evaluated against Staphylococcus species resistant to oxacillin and ofloxacin [47]*; format: functional; procedure, shortened: as §2
# [28] = Minimum inhibitory concentration of the orally administered compound evaluated against […] PW3 strain in mice; format: functional
# Streptococcus sp. [29] = assay: In vitro anti-streptococcal activity against Streptococci species (viridans) [25]* expressed as geometric mean; format: functional
# Streptococcus sp. [30] = assay: In vitro anti-streptococcal activity against Streptococci species [38]* expressed as geometric mean; format: functional
# Streptococcus sp. [31] = assay: Minimum inhibitory concentration evaluated against Streptococci species (viridans) [25]*; format: functional
# Streptococcus sp. [32] = assay: Minimum inhibitory concentration evaluated against Streptococci species [38]*; format: functional
# Staphylococcus aureus [33] = assay: Minimum inhibitory concentration of the orally administered compound evaluated against Staphylococcus aureus GO3 strain in mice; format: functional
# Staphylococcus aureus [34] = assay: Minimum inhibitory concentration of the orally administered compound evaluated against Staphylococcus aureus GR56 strain resistant to oxacillin in mice; format: functional
# Staphylococcus aureus [35] = assay: Minimum inhibitory concentration of the orally administered compound evaluated against Staphylococcus aureus HT-17 strain in mice; format: functional
# Staphylococcus sp. [36] = assay: In vitro anti-staphylococcal activity against Staphylococcus species resistant to ofloxacin [59]* expressed as geometric mean; format: functional; procedure, shortened: as §2
# Staphylococcus sp. [37] = assay: In vitro anti-staphylococcal activity against Staphylococcus species resistant to oxacillin [66]* expressed as geometric mean; format: functional; procedure, shortened: as §2
# Staphylococcus sp. [38] = assay: In vitro anti-staphylococcal activity against Staphylococcus species resistant to oxacillin and ofloxacin[47]* expressed as geometric mean; format: functional; procedure, shortened: as §2
# Mus musculus [39] = assay: Protective dose of orally administered compound against intraperitoneally-induced septicaemia model (Staphylococcus aureus HT-17 strain) in murine; format: functional; conditions: po, read-out: PD50
# Procedure, shortened: (§3)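 PD50 was measured in a murine septicaemia model, with infection induced intraperitoneally with the named Gram-positive strain. Test compound was given orally and the PD50 was calculated by the probit method.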
# Mus musculus [40] = assay: Protective dose of orally administered compound against intraperitoneally-induced septicaemia model (Enterococci faecalis D2HT6 strain) in murine; format: functional; conditions: po, read-out: PD50; procedure, shortened: as §3
# Mus musculus [41] = assay: Protective dose of orally administered compound against intraperitoneally-induced septicaemia model (Enterococci faecium D3HT7 strain ) in murine; format: functional; conditions: po, read-out: PD50; procedure, shortened: as §3
# Mus musculus [42] = assay: Protective dose of orally administered compound against intraperitoneally-induced septicaemia model (Staphylococcus aureus GO3 strain) in murine; format: functional; conditions: po, read-out: PD50; procedure, shortened: as §3
# Mus musculus [43] = assay: Protective dose of orally administered compound against intraperitoneally-induced septicaemia model (Staphylococcus aureus HT18) in murine; format: functional; conditions: po, read-out: PD50; procedure, shortened: as §3
# Mus musculus [44] = assay: Protective dose of orally administered compound against intraperitoneally-induced septicaemia model (vancomycin resistant Enterococci faecium D3AP9 strain ) in murine; format: functional; conditions: po, read-out: PD50; procedure, shortened: as §3
# Mus musculus [45] = assay: Protective dose of orally administered compound against intraperitoneally-induced septicaemia model (vancomycin resistant Enterococci faecium D3HM3 strain ) in murine; format: functional; conditions: po, read-out: PD50; procedure, shortened: as §3
# Mus musculus [46] = assay: Protective dose of orally administered compound against intraperitoneally-induced septicaemia model (vancomycin resistant Enterococci faecium D3HM4 strain ) in murine; format: functional; conditions: po, read-out: PD50
# Procedure, shortened: (§4)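 Mice infected intraperitoneally to induce septicaemia, then given the compound by mouth. PD50 was calculated by the probit method.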
# Mus musculus [47] = assay: Protective dose of orally administered compound against intraperitoneally-induced septicaemia model (vancomycin resistant Enterococci faecium D3HT12 strain ) in murine; format: functional; conditions: po, read-out: PD50; procedure, shortened: as §4
# Mus musculus [48] = assay: Protective dose of orally administered compound against intraperitoneally-induced septicaemia model (Staphylococcus aureus GR56 strain resistant to oxacillin) in murine; format: functional; conditions: po, read-out: PD50; procedure, shortened: as §3
# Staphylococcus sp. [49] = assay: In vitro anti-staphylococcal activity against Staphylococcus species [91]* expressed as geometric mean; format: functional
# Procedure, shortened: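 Two-fold agar-dilution MICs (µg/mL) were run on a panel of staphylococcal isolates and summarised as the geometric mean across strains.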
# Streptococcus pyogenes [50] = assay: Minimum inhibitory concentration of the orally administered compound evaluated against Streptococcus pyogenes A1UC1 strain in mice
# Mus musculus [51] = assay: Protective dose of orally administered compound against intraperitoneally-induced septicaemia model (Streptococcus pneumoniae PW3 strain) in murine; conditions: po, read-out: PD50
# Mus musculus [52] = assay: Protective dose of orally administered compound against intraperitoneally-induced septicaemia model (Streptococcus pyogenes A1UC1 strain) in murine; conditions: po, read-out: PD50
# Mus musculus [53] = assay: Protective dose of orally administered compound against intraperitoneally-induced septicaemia model (Streptococcus agalactiae B1HT3 strain) in murine; conditions: po, read-out: PD50
smiles,measurement,setting,value
C#CCONC(=O)O[C@H]1[C@@H](O)[C@H](Oc2ccc3c(O)c(/C(C)=N/OC)c(=O)oc3c2C)O[C@@](C)(CC)[C@@H]1OC,MIC,Enterococcus faecium [1],0.15 µg/mL
same,Ratio,Staphylococcus aureus [2],11.1
same,MIC,[3],< 0.04 µg/mL
same,MIC,Staphylococcus aureus [4],< 0.04 µg/mL
same,MIC,Streptococcus pyogenes [5],0.08 µg/mL
same,MIC,Staphylococcus aureus [6],0.3 µg/mL
C#CCONC(=O)O[C@H]1[C@@H](O)[C@H](Oc2ccc3c(O)c(/C(C)=N/OC)c(=O)oc3c2C)OC(CC)(CC)[C@@H]1OC,MIC,Enterococcus faecium [1],0.6 µg/mL
same,Ratio,Staphylococcus aureus [2],4
same,MIC,[3],< 0.04 µg/mL
same,MIC,Staphylococcus aureus [4],< 0.04 µg/mL
same,MIC,Staphylococcus aureus [7],0.08 µg/mL
same,MIC,Streptococcus pyogenes [5],0.6 µg/mL
same,MIC,Staphylococcus aureus [6],2.5 µg/mL
C#CCONC(=O)O[C@H]1[C@@H](O)[C@H](Oc2ccc3c(=O)c(/C(C)=N/OC)c(O)oc3c2C)OC2(CCCC2)[C@@H]1OC,Tmax,[8],0.5 h
same,bioavailability,[9],62%
same,half-life,[10],2.5 h
same,Cmax,[11],5400 ng/mL
same,MIC,Enterococcus faecium [1],0.15 µg/mL
same,MIC,Enterococcus faecium [12],0.15 µg/mL
same,MIC90,Enterococcus [13],0.6 µg/mL
same,MIC90,Enterococcus [14],0.3 µg/mL
same,MIC90,Enterococcus [15],1.2 µg/mL
same,MIC,Enterococcus faecalis,0.3 µg/mL
same,MIC,Enterococcus faecium [16],0.15 µg/mL
same,MIC,Enterococcus faecium [17],0.6 µg/mL
same,MIC,Enterococcus faecium [18],0.08 µg/mL
same,MIC,Enterococcus faecium [19],0.6 µg/mL
same,GM,Enterococcus [20],0.16
same,GM,Enterococcus [21],0.26
same,Ratio,Staphylococcus aureus [2],2.6
same,GM,pneumococci,0.12
same,MIC90,[22],0.3 µg/mL
same,MIC,Staphylococcus aureus [23],< 0.04 µg/mL
same,MIC90,Staphylococcus sp. [24],0.15 µg/mL
same,MIC90,Staphylococcus sp. [25],0.15 µg/mL
same,MIC90,Staphylococcus sp. [26],0.15 µg/mL
same,MIC90,Staphylococcus sp. [27],0.15 µg/mL
same,MIC,[28],1.2 µg/mL
same,GM,Streptococcus sp. [29],0.59
same,GM,Streptococcus sp. [30],0.47
same,MIC90,Streptococcus sp. [31],1.2 µg/mL
same,MIC90,Streptococcus sp. [32],1.2 µg/mL
same,MIC,Staphylococcus aureus [33],0.3 µg/mL
same,MIC,Staphylococcus aureus [34],0.08 µg/mL
same,MIC,Staphylococcus aureus [35],0.15 µg/mL
same,GM,Staphylococcus sp. [36],0.082
same,GM,Staphylococcus sp. [37],0.097
same,GM,Staphylococcus sp. [38],0.081
same,MIC,[3],< 0.04 µg/mL
same,MIC,Staphylococcus aureus [4],< 0.04 µg/mL
same,MIC,Streptococcus pyogenes [5],0.15 µg/mL
same,ED50,Mus musculus [39],2.8 mg/kg
same,ED50,Mus musculus [40],10 mg/kg
same,ED50,Mus musculus [41],112 mg/kg
same,ED50,Mus musculus [42],7.1 mg/kg
same,ED50,Mus musculus [43],5.6 mg/kg
same,ED50,Mus musculus [44],44 mg/kg
same,ED50,Mus musculus [45],32 mg/kg
same,ED50,Mus musculus [46],77 mg/kg
same,ED50,Mus musculus [47],40 mg/kg
same,MIC,Staphylococcus aureus [6],1.2 µg/mL
same,ED50,Mus musculus [48],1 mg/kg
same,GM,Staphylococcus sp. [49],0.099
same,MIC,Streptococcus pyogenes [50],0.15 µg/mL
same,ED50,Mus musculus [51],8.5 mg/kg
same,ED50,Mus musculus [52],37.6 mg/kg
same,ED50,Mus musculus [53],27.7 mg/kg
